Tests used:
[1] = target: T1, Kappa-type opioid receptor (Mus musculus, UniProt P33534); experiment: Positive allosteric modulator activity in mouse kappa opioid receptor stably expressed in HEK293 cell membrane assessed as binding affinity of dyn A1-13 to orthosteric binding site incubated with dyn A1-13 alone for 90 mins by radioligand competition binding assay; format: cell membranes
[2] = target: T1, Kappa-type opioid receptor; experiment: Agonist activity at mouse kappa opioid receptor […] assessed as beta-arrestin 2 recruitment using furimazine as a substrate preincubated for 5 mins followed by ligand addition measured for 35 mins by BRET assay; format: functional, HEK293, Cell membrane
[3] = target: T1, Kappa-type opioid receptor; experiment: Positive allosteric modulator activity in mouse kappa opioid receptor stably expressed in HEK293 cell membrane assessed as inhibition of forskolin induced cAMP production by measuring dyn A1-13 EC50 incubated with dyn A1-13 alone measured after 30 mins by HTRF assay; format: functional, cell membranes
Outline: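 HEK293 stably expressing mouse KOR (2000 cells/well), pretreated 30 min at 37 °C with T20K (0.03–10 μM) or none, then dyn A1–13 with 10 μM forskolin and 0.5 mM IBMX for 30 min at 37 °C. cAMP by HTRF (665/620 nm) after 1 h at room temperature. Triplicates; normalized to top dyn A1–13 concentration; three-parameter fit, slope 1.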

[4] = target: Kappa-type opioid receptor (Mus musculus) (UniProt P33534); experiment: Positive allosteric modulator activity in mouse kappa opioid receptor stably expressed in HEK293 cell membrane assessed as inhibition of forskolin induced cAMP production by measuring dyn A1-13 Emax incubated with dyn A1-13 alone measured after 30 mins by HTRF assay relative to control; format: functional, cell membranes; conditions: filed as positive allosteric modulator, dose 0.03 µM, time 60.0 min
Outline: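 Stably transfected mouse KOR HEK293 cells were pretreated with modulator (0.03–10 μM) for 30 min at 37 °C. Dyn A1-13 or U50,488 plus forskolin (10 μM final) with IBMX were then added for a further 30 min at 37 °C. HTRF cAMP read at 665/620 nm. Normalised to the highest orthosteric agonist concentration; unconstrained three-parameter fit, slope 1; n = 4 (7 at 10 μM).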

With CC[C@H](C)[C@H](NC(=O)[C@H](CCCNC(=N)N)NC(=O)[C@H](CCCNC(=N)N)NC(=O)[C@H](CC(C)C)NC(=O)[C@H](Cc1ccccc1)NC(=O)CNC(=O)CNC(=O)[C@@H](N)Cc1ccc(O)cc1)C(=O)N[C@@H](CCCNC(=N)N)C(=O)N1CCC[C@H]1C(=O)N[C@@H](CCCCN)C(=O)N[C@@H](CC(C)C)C(=O)N[C@@H](CCCCN)C(=O)O [ANALOG OF DYNORPHIN A] the Ki [1] was 0.3 nM, the EC50 [2] was 159 nM and the EC50 [3] was 6.7 nM. For the same compound, the Emax [4] was 100%.
